Source: PubChem BioAssay (several laboratories)
Most compounds without a hit are left out; they make up all but 5.4% or so of the library.
Ecoli tolC = blocks growth of E. coli BW25113 tolC mutant. OD615. growth inhibition, % at 10 µM (by protocol). 2.2% of 65,000 active. AID 573;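 active = growth inhibition at or above a cutoff equal to the mean over every tested compound plus 3 SD, cut at about 60% in these data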;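 note: growth measured after 20 h incubation at 37 °C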
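Test system: E. coli BW25113 ΔtolC::kan bacteria; incubation: 37 °C, 20 h exposure; medium: LB broth supplemented with 50 µg/mL kanamycin; read-out basis: percent growth inhibition; signal: A615 absorbance measurement; compound: 10 µM final, single dose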
E coli WT exp = E. coli BW25113 growth inhibition, expanded screen. OD600 absorbance. growth inhibition, % at 100 µM. 0.15% of 98,000 active;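 active = growth inhibition above about 50% at one test dose, limit read from the data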;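 note: growth measured after 20 h incubation at 37 °C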
HePTP inh = inhibitors of human HePTP phosphatase; P35236; recombinant HePTP phosphatase activity, OD absorbance; inhibition, % at 20 µM; 0.64% of 110,000 active; AID 521; in the data active = inhibition above about 50%
PLAP act = activates human placental alkaline phosphatase; 1.2% of 96,000 active; activation fold at 20 µM; purified PLAP enzyme, luminescent substrate read-out; hits give high values; P05187; AID 696; in the data active = activation fold above about 2
Target sequence (P05187 whole entry, looked up): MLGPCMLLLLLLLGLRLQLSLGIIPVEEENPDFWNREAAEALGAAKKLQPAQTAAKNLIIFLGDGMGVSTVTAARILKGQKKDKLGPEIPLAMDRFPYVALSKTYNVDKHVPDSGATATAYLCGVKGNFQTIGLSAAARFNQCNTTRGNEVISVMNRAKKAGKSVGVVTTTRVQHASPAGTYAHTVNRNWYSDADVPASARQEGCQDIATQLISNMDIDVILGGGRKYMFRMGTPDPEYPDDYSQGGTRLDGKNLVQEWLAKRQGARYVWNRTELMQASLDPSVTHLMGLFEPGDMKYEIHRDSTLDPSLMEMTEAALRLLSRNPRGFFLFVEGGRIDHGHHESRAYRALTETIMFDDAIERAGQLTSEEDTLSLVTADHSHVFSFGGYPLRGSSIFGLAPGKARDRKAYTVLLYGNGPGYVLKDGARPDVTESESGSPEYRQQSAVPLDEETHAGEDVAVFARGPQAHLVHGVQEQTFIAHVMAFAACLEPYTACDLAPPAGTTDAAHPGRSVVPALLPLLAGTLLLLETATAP
PostGolgi yeast = growth inhibition of a yeast mutant, post-Golgi transport screen. post-Golgi transport phenotypic cell assay. inhibition, % at 10 µM. 0.9% of 98,000 active;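 note: yeast cells grown in 1536-well plates; yeast grown about 18 h at 30C before absorbance read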
PostGolgi ctrl = yeast control strain growth, post-Golgi counter-screen; inhibition, % at 10 µM; efflux-deficient yeast background strain, growth absorbance A615, 16 h; 5% of 98,000 active; AID 738
A number is an active result; - = inactive; . = no result given. Cut-off read from the data, not from the text of the source, unless noted: active = inhibition above about 30%; inactive = the rest.

SMILES	Ecoli tolC	E coli WT exp	HePTP inh	PLAP act	PostGolgi yeast	PostGolgi ctrl
O=C(CCSc1nnc2scc(-c3ccccc3)n12)Nc1nc(-c2ccccc2)ns1	65	-	-	-	-	-
COc1ccc(CCNC(=O)c2ccncc2)cc1OC	-	-	-	-	-	-
OC(COc1ccc(Cl)c2ccccc12)CN1CCN(c2ccccn2)CC1 (stereo not given)	100.0	-	-	-	-	34.3
O=C(COc1ccc(Cl)cc1)Nc1ccc2oc(-c3ccccc3F)nc2c1	.	.	57	.	.	.
Cc1ccc(C2=NNC(C(O)C(O)C(O)CO)S2)cc1 (stereo not given)	.	-	.	2.4	-	-
O=C(COc1ccc(C2CCCCC2)cc1)Nc1ccccc1C(=O)O	.	.	-	.	.	.
COC(=O)c1ccc(N=C2S/C(=C\c3cc(C)n(-c4cccnc4)c3C)C(=O)N2C)cc1	.	-	.	-	-	32.3
Cc1cc(C)n(-c2nc(NCC(C)O)c3c4c(sc3n2)CCCC4)n1 (stereo not given)	94	-	-	-	-	-
O=C(NNC(=O)C(c1ccccc1)c1ccccc1)C(c1ccccc1)c1ccccc1	.	.	-	.	.	.
COc1ccc(Nc2nc(Cl)nc(NCc3ccco3)n2)c(OC)c1	.	-	.	-	-	-
Clc1ccccc1CSc1nc2ncccc2[nH]1	.	.	-	.	.	.
Cc1cc(C)c2ccc(NN)nc2c1O	.	-	.	2	-	-
CCCc1nn(-c2cc(Cl)ccc2OC)c2c1C(=O)CCC2	.	-	.	-	-	-
O=C(Nc1ccccc1)Nc1ccc(NC(=O)Nc2ccccc2)cc1	.	.	-	.	.	.
Clc1cccc(CN2CCN(Cc3ccccn3)CC2)c1	.	.	-	.	.	.
c1ccc2c(c1)CCN(c1ncnc3nc[nH]c13)C2	-	-	-	-	-	-
C=CCNC(=O)/C=C/c1ccc(OC)c(OC)c1	.	.	-	.	.	.
CCCc1cc(C(=O)Cc2nc3ccccc3s2)c(O)cc1O	.	-	.	-	-	-
COc1ccc(N=C(Sc2nc3ccccc3o2)c2ccc([N+](=O)[O-])cc2[N+](=O)[O-])cc1	.	.	-	.	.	.
COc1ccc(S(=O)(=O)NNC(=O)c2cc3cc4ccccc4nc3s2)cc1	.	-	.	2	-	-
CCC(C)[C@@H](NC(=O)OC(C)(C)C)c1nnc(S(=O)(=O)Cc2cccc(C)c2)o1 (stereo not given in full)	-	-	-	-	-	52
O=C(c1ccccc1CCc1ccccc1)N1CCN(c2ccccn2)CC1	79.4	-	-	-	-	-
CN(/C=C/C=C1\CC/C(=C\C=C\N(C)c2ccccc2)C1=O)c1ccccc1	.	.	98	.	.	.
Cc1cc(C)c2c(c1)-c1cc(C)nn1C(c1ccc3c(c1)OCO3)N2 (stereo not given)	-	-	-	-	-	47
Cn1c(Cc2ccccc2)nnc1SCC(=O)NC1CCCCC1	-	-	-	-	-	-
SMILES	Ecoli tolC	E coli WT exp	HePTP inh	PLAP act	PostGolgi yeast	PostGolgi ctrl
C=CCn1c(C)cc(C(=O)CSc2nnc(Cc3ccccc3)o2)c1C	-	-	-	-	81.9	96.5
O=C(Nc1cccc(Cl)c1)c1cccc(NC(=S)Nc2ccc(F)cc2)c1	.	.	104	.	.	.
CC1CCc2c(sc3ncnc(NCCCOC(C)C)c23)C1 (stereo not given)	.	-	.	-	-	32
CC(=O)NC1=NC(=O)/C(=C/c2cc(C)n(-c3cccc(C(=O)O)c3)c2C)S1	.	.	101	.	.	.
CCOC(=O)c1c(NC(=O)c2ccc(Br)cc2)sc(C(=O)N(CC)CC)c1C	.	.	-	.	.	.
CC(C)(C)c1ccc(C(=O)NCCSc2nc3ccccc3s2)cc1	.	.	-	.	.	.
O=C(NC(=S)NC1CCSC1=O)c1ccco1 (stereo not given)	.	.	103.4	.	.	.
Cc1c(-c2cccc(Cl)c2)nc2ccccc2c1C(=O)O	.	.	105	.	.	.
COc1ccc(Br)cc1CN1CCN(C2CC3CCC2C3)CC1 (stereo not given)	.	.	-	.	.	.
Cc1c(/C=N/NC(=O)c2cc(=O)[nH]c(=O)[nH]2)c2ccccn2c1C(=O)c1ccccc1	.	-	.	2.2	-	-
CCN(CC)C(=O)COC(=O)c1cc(-c2ccc(OC)cc2)nc2ccccc12	.	-	.	-	-	40
CCOc1ccc(N(CC(=O)Nc2ccc(Cl)cc2C)S(C)(=O)=O)cc1	.	.	-	.	.	.
CCNc1nc(SCc2ccccc2)nc(N2CCOCC2)n1	65.8	-	-	-	-	-
Cc1cc(C)n(-c2nc3ccccc3nc2N2CCOCC2)n1	-	.	-	.	.	.
O=[N+]([O-])c1nn(-c2ccc3c(c2)OCCO3)n(O)c1=NC1CCCCC1	.	-	.	-	-	-
O=c1ccn(-c2cccc(C(F)(F)F)c2)nc1-c1ccn(-c2cccc(Cl)c2)n1	.	-	.	-	-	50
c1ccc(Cn2c(-c3ccco3)nc3nc4ccccc4nc32)cc1	-	-	-	-	-	-
CN(C)c1nc(SCc2ccccc2)nc(N2CCOCC2)n1	.	-	.	-	-	-
C=CCN1C(=O)/C(=C\c2ccc(-c3ccc(Br)cc3)o2)C(=O)NC1=S	.	.	100	.	.	.
CCOC(=O)C1=C(O)C(Nc2nccs2)(C(F)(F)F)N=C1C (stereo not given)	-	-	-	-	-	34.6
Cc1cc(OCC(=O)Nc2cccc(F)c2)cc(C)c1Cl	.	.	-	.	.	.
c1ccc(CN2CCN(c3ncnc4nc[nH]c34)CC2)cc1	-	-	-	2.1	-	-
O=C(c1ccccc1)c1coc2c1C(=O)c1ccccc1C2=O	.	.	-	.	.	.
O=C(CSc1nnc(-c2ccco2)n1Cc1ccccc1)c1ccc(F)cc1	-	-	-	-	-	32
O=C(Nc1ccc(CN2CCOCC2)cc1)c1ccc(-c2ccc(Br)cc2)o1	100	-	-	-	-	60
FC(F)(F)c1cnc2c(c1)Nc1ccccc1S2	-	-	-	-	33	-
O=C(COc1ccccc1)Nc1ccccc1N1CCN(c2ccccc2)CC1	-	-	-	-	-	-
CC(=O)C1C(=O)c2cc([N+](=O)[O-])ccc2C1=Nc1cccc(C)c1 (stereo not given)	.	.	-	.	.	.
C=CCOC(=O)C1=C(C)Nc2ncnn2C1c1cccs1 (stereo not given)	.	-	.	-	31	-
